Results published in ChEMBL document CHEMBL1134651, “Acyl substitution at the ortho position of anilides enhances oral bioavailability of thiophene sulfonamides: TBC3214, an ETA selective endothelin antagonist” (J Med Chem, 2001).

What was measured:
[1] = molecular target: Endothelin receptor, ET-A/ET-B (Homo sapiens) (UniProt P24530+P25101); experiment: Relative affinity for human ETA over ETB receptors.; format: protein assay
[2] = molecular target: T1, Endothelin-1 receptor (Homo sapiens, UniProt P25101); experiment: Inhibitory concentration was determined against selective Endothelin A receptor
T1 sequence (P25101 whole entry): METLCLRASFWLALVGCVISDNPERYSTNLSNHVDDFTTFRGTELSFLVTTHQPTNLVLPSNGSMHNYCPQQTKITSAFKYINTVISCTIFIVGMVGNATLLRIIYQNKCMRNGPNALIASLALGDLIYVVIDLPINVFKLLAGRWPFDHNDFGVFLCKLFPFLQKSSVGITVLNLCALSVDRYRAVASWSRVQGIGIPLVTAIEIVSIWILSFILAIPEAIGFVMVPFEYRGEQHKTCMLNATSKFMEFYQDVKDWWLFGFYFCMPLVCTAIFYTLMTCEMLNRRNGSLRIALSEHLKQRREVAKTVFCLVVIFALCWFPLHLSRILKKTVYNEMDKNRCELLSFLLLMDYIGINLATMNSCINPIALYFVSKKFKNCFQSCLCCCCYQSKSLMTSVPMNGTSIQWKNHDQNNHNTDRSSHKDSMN

[3] = Oral absorption expressed as Area under curve was determined; format: ADME; set-up: concentration or dose not given beside the values
In short: (§1)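 Rats given compound orally at 50 mg/kg. Serial 200 μL blood samples drawn from the tail vein into heparin-coated microhematocrit tubes at selected times. Red cells removed at once by centrifugation; plasma stored at -80 °C, proteins precipitated with acetonitrile, drug measured by HPLC. Absorption reported as peak plasma concentration (Cmax) and AUC extrapolated to infinity.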

[4] = Oral absorption expressed as peak plasma conc (Cmax) after oral dosing of 50 mg/kg in rat; format: ADME, organism-based; set-up: dose 50 mg/kg, route oral; in short: as §1
[5] = Oral bioavailability in rat; format: ADME, organism-based; details: in vivo
[6] = Oral bioavailability was evaluated in cat.; format: ADME, organism-based, Felis catus; details: in vivo
[7] = Half life period in plasma was determined; format: ADME, cell-free
[8] = Oral bioavailability was evaluated in dog.; format: ADME, organism-based, Canis lupus familiaris; details: in vivo

Sequence of Endothelin receptor, ET-A/ET-B (Homo sapiens) (P24530 whole entry, looked up, one chain of several): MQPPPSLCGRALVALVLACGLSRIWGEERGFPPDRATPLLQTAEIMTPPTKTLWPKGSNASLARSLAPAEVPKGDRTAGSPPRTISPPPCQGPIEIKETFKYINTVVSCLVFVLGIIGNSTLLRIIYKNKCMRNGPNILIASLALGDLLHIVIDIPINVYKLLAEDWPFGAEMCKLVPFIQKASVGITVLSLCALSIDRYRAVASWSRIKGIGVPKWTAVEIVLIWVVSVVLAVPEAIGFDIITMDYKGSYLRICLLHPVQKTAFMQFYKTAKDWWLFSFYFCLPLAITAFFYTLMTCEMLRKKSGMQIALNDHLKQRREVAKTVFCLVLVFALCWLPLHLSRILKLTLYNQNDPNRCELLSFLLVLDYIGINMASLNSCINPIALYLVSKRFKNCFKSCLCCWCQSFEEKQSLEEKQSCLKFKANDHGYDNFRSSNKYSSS

Row | Compound | Selectivity [1] | IC50 [2] [nM] | AUC [3] [µg·h/mL] | Cmax [4] [ng/mL] | bioavailability [5] [%] | bioavailability [6] [%] | half-life [7] [h] | bioavailability [8] [%]
1 | Cc1ccc(NC(=O)c2sccc2S(=O)(=O)Nc2onc(C)c2Cl)cc1 | 940 |  |  |  |  |  |  | 
2 | Cc1cc(C)c(NC(=O)c2sccc2S(=O)(=O)Nc2onc(C)c2Cl)c(C)c1 | 7000 | 0.17 | 103 | 35900 |  |  |  | 
3 | Cc1cc2c(cc1CC(=O)c1sccc1S(=O)(=O)Nc1onc(C)c1C)OCO2 | 10000 |  |  |  | ~100 |  |  | 
4 | Cc1cc(C)c(NC(=O)c2sccc2S(=O)(=O)Nc2onc(C)c2Cl)c(C(=O)C(C)C)c1 | 14000 | 0.12 | 298 | 59200 |  |  |  | 
5 | Cc1cc(C)c(NC(=O)c2sccc2S(=O)(=O)Nc2onc(C)c2C)c(C)c1CC#N | 14600 | 0.17 | 45.8 | 13000 |  |  |  | 
6 | CC(=O)c1cc2c(cc1NC(=O)c1sccc1S(=O)(=O)Nc1onc(C)c1Cl)OCO2 | 3000 |  |  |  | 27 |  |  | 
7 | Cc1noc(NS(=O)(=O)c2ccsc2C(=O)Cc2ccc3c(c2)OCO3)c1Cl | 300 |  |  |  |  |  |  | 
8 | Cc1cc2c(cc1CC(=O)c1sccc1S(=O)(=O)Nc1onc(C)c1Cl)OCO2 | 7000 |  |  |  |  |  |  | 
9 | Cc1cc(C)c(NC(=O)c2sccc2S(=O)(=O)Nc2onc(C)c2Cl)c(C)c1CC#N | 32900 |  | 59.9 | 42000 |  |  |  | 
10 | Cc1noc(NS(=O)(=O)c2ccsc2C(=O)Nc2ccc3c(c2)OCO3)c1Br | 500 |  |  |  |  |  |  | 
11 | CC(=O)c1cc(C)cc(C)c1NC(=O)c1sccc1S(=O)(=O)Nc1onc(C)c1Cl | 442000 | 0.04 | 272 | 57600 | 25 | 42 | 4 | 70
12 | Cc1noc(NS(=O)(=O)c2ccsc2C(=O)Nc2cc3c(cc2C#N)OCO3)c1Cl | 12000 |  |  |  | 8 |  |  | 
13 | Cc1cc(C)c(NC(=O)c2sccc2S(=O)(=O)Nc2onc(C)c2Cl)c(C)c1O | 10900 | 0.19 | 118 | 48200 |  |  |  | 
14 | Cc1cc(C)c(NC(=O)c2sccc2S(=O)(=O)Nc2noc(C)c2Cl)c(C)c1CC#N | 8500 | 0.1 | 171 | 53900 |  |  |  | 
15 | Cc1cc(C)c(CC(=O)c2sccc2S(=O)(=O)Nc2onc(C)c2Cl)c(C)c1O | 10800 | 0.14 | 15.8 | 2600 |  |  |  | 
16 | CCc1cc(C)cc(C)c1NC(=O)c1sccc1S(=O)(=O)Nc1onc(C)c1Cl |  | 0.43 | 47 | 21800 |  |  |  | 
